Data from ChEMBL document CHEMBL1153921, “Design, synthesis, and biological evaluation of novel 1-(1H-1,2,4-triazole-1-yl)-2-(2,4-difluorophenyl)-3-substituted benzylamino-2-propanols” (2009).
Values after ≈ are worked out from the molar mass of the structure shown.

Tests used:
Type in all cases: functional
[1] = system: Pichia kudriavzevii; assay: Antimicrobial activity against Candida krusei by micro-broth dilution method
Outline: (§1)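 Clinical isolates. Tested by broth microdilution in 96-well plates following NCCLS M27-A2. MIC80, the minimum concentration inhibiting growth by 80%, was recorded. Marketed reference antifungals were included as positive controls.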

[2] = system: Candida albicans; assay: Antimicrobial activity against Candida albicans by micro-broth dilution method
Outline: (§2)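 ATCC standard strains. Broth microdilution in 96-well plates following NCCLS M27-A2 (reference broth dilution method for yeasts). Endpoint is MIC80, the lowest concentration giving 80% growth inhibition. Marketed reference antifungals ran alongside as positive controls.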

[3] = system: Cryptococcus neoformans; assay: Antimicrobial activity against Cryptococcus neoformans by micro-broth dilution method; outline: as §2
[4] = system: Candida parapsilosis; assay: Antimicrobial activity against Candida parapsilosis by micro-broth dilution method; details: Lodderomyces parapsilosis; outline: as §1
[5] = system: Candida tropicalis; assay: Antimicrobial activity against Candida tropicalis by micro-broth dilution method; outline: as §1
[6] = system: Trichophyton rubrum; assay: Antimicrobial activity against Trichophyton rubrum by micro-broth dilution method; outline: as §1
[7] = system: Nannizzia gypsea; assay: Antimicrobial activity against Microsporum gypseum by micro-broth dilution method; outline: as §1
[8] = system: Aspergillus fumigatus; assay: Antimicrobial activity against Aspergillus fumigatus by micro-broth dilution method; outline: as §1

| Compound | MIC80 [1] [µg/mL] | MIC80 [2] [µg/mL] | MIC80 [3] [µg/mL] | MIC80 [4] [µg/mL] | MIC80 [5] [µg/mL] | MIC80 [6] [µg/mL] | MIC80 [7] [µg/mL] | MIC80 [8] [µg/mL] |
| --- | --- | --- | --- | --- | --- | --- | --- | --- |
| CCCCN(Cc1ccc(CC)cc1)CC(O)(Cn1cncn1)c1ccc(F)cc1F (centres undefined) | 1 (≈ 2.33 µM) | 0.0039 (≈ 0.0091 µM) | 0.25 (≈ 0.583 µM) | 4 (≈ 9.33 µM) | 1 (≈ 2.33 µM) | 4 (≈ 9.33 µM) | 1 (≈ 2.33 µM) | > 64 |
| CCCCN(Cc1ccc(Br)cc1)CC(O)(Cn1cncn1)c1ccc(F)cc1F (centres undefined) | 1 (≈ 2.09 µM) | 4 (≈ 8.34 µM) | 0.25 (≈ 0.522 µM) | 0.25 (≈ 0.522 µM) | 1 (≈ 2.09 µM) | 0.25 (≈ 0.522 µM) | 1 (≈ 2.09 µM) | > 64 |
| CCCCN(Cc1ccc(C)cc1)CC(O)(Cn1cncn1)c1ccc(F)cc1F (centres undefined) | 1 (≈ 2.41 µM) | 4 (≈ 9.65 µM) | 0.25 (≈ 0.603 µM) | 1 (≈ 2.41 µM) | 1 (≈ 2.41 µM) | 1 (≈ 2.41 µM) | 0.25 (≈ 0.603 µM) | > 64 |
| CCCCN(Cc1ccccc1Br)CC(O)(Cn1cncn1)c1ccc(F)cc1F (centres undefined) | 1 (≈ 2.09 µM) | 1 (≈ 2.09 µM) | 0.25 (≈ 0.522 µM) | 0.25 (≈ 0.522 µM) | 0.25 (≈ 0.522 µM) | 1 (≈ 2.09 µM) | 0.25 (≈ 0.522 µM) | > 64 |
| CCCCN(Cc1ccc(Cl)cc1Cl)CC(O)(Cn1cncn1)c1ccc(F)cc1F (centres undefined) | 16 (≈ 34.1 µM) | 0.0039 (≈ 0.00831 µM) | 1 (≈ 2.13 µM) | 4 (≈ 8.52 µM) | 1 (≈ 2.13 µM) | 16 (≈ 34.1 µM) | 0.25 (≈ 0.533 µM) | > 64 |
| CCCCN(Cc1ccccc1C)CC(O)(Cn1cncn1)c1ccc(F)cc1F (centres undefined) | 1 (≈ 2.41 µM) | 1 (≈ 2.41 µM) | 0.25 (≈ 0.603 µM) | 0.25 (≈ 0.603 µM) | 0.25 (≈ 0.603 µM) | 1 (≈ 2.41 µM) | 0.0156 (≈ 0.0376 µM) | > 64 |
| CCCCN(Cc1ccc([N+](=O)[O-])cc1)CC(O)(Cn1cncn1)c1ccc(F)cc1F (centres undefined) | 1 (≈ 2.24 µM) | 0.0156 (≈ 0.035 µM) | 0.0625 (≈ 0.14 µM) | 0.25 (≈ 0.561 µM) | 0.0625 (≈ 0.14 µM) | 0.25 (≈ 0.561 µM) | 0.0625 (≈ 0.14 µM) | > 64 |
| C[C@@H]1[C@H](O)[C@@H](C)/C=C/C=C/C=C/C=C/C=C/C=C/C=C/[C@H](O[C@@H]2O[C@H](C)[C@@H](O)[C@H](N)[C@@H]2O)C[C@@H]2O[C@](O)(C[C@@H](O)C[C@@H](O)[C@H](O)CC[C@@H](O)C[C@@H](O)CC(=O)O[C@H]1C)C[C@H](O)[C@H]2C(=O)O [AMPHOTERICIN B] | 2 (≈ 2.16 µM) | 2 (≈ 2.16 µM) | 2 (≈ 2.16 µM) | 2 (≈ 2.16 µM) | 2 (≈ 2.16 µM) | 2 (≈ 2.16 µM) | 2 (≈ 2.16 µM) | 64 (≈ 69.3 µM) |
| OC(Cn1cncn1)(Cn1cncn1)c1ccc(F)cc1F [FLUCONAZOLE] | 4 (≈ 13.1 µM) | 0.5 (≈ 1.63 µM) | 1 (≈ 3.27 µM) | 1 (≈ 3.27 µM) | 1 (≈ 3.27 µM) | 4 (≈ 13.1 µM) | 0.25 (≈ 0.816 µM) | > 64 |
| CCC(C)n1ncn(-c2ccc(N3CCN(c4ccc(OCC5COC(Cn6cncn6)(c6ccc(Cl)cc6Cl)O5)cc4)CC3)cc2)c1=O (centres undefined) [ITRACONAZOLE] | 0.5 (≈ 0.709 µM) | 0.0625 (≈ 0.0886 µM) | 0.125 (≈ 0.177 µM) | 0.125 (≈ 0.177 µM) | 0.125 (≈ 0.177 µM) | 0.125 (≈ 0.177 µM) | 0.0625 (≈ 0.0886 µM) | 0.5 (≈ 0.709 µM) |
| CC(=O)N1CCN(c2ccc(OCC3COC(Cn4ccnc4)(c4ccc(Cl)cc4Cl)O3)cc2)CC1 (centres undefined) [KETOCONAZOLE] | 0.25 (≈ 0.47 µM) | 0.0156 (≈ 0.0294 µM) | 0.0625 (≈ 0.118 µM) | 0.0625 (≈ 0.118 µM) | 0.0625 (≈ 0.118 µM) | 0.0625 (≈ 0.118 µM) | 0.0156 (≈ 0.0294 µM) | 1 (≈ 1.88 µM) |
| CN(C/C=C/C#CC(C)(C)C)Cc1cccc2ccccc12 [TERBINAFINE] | 16 (≈ 54.9 µM) | 4 (≈ 13.7 µM) | 1 (≈ 3.43 µM) | 0.25 (≈ 0.858 µM) | 0.0625 (≈ 0.214 µM) | 0.0625 (≈ 0.214 µM) | 4 (≈ 13.7 µM) | 0.0625 (≈ 0.214 µM) |
| C[C@@H](c1ncncc1F)[C@](O)(Cn1cncn1)c1ccc(F)cc1F [VORICONAZOLE] | 0.0625 (≈ 0.179 µM) | 0.0156 (≈ 0.0447 µM) | 0.0156 (≈ 0.0447 µM) | 0.0039 (≈ 0.0112 µM) | 0.0039 (≈ 0.0112 µM) | 0.0625 (≈ 0.179 µM) | 0.0039 (≈ 0.0112 µM) | 0.25 (≈ 0.716 µM) |
